H69AR growth 86K – growth inhibitors of human H69AR lung tumor cells. 6% of 85,000 active. H69AR lung tumor viability, ATP luminescence, 72 h; stronger effect = lower value. viability, % at 10 µM;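 active = viability at or below 40%; inactive = viability above 40%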;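 also: multidrug resistant small cell line overexpressing MRP-1 efflux transporter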
HUVEC prolif 384 – human endothelial cell proliferation inhibition; HUVEC proliferation, CellTiter-Glo luminescence, 72 h; stronger effect = lower value; viability, % at 10 µM (by protocol); 1.1% of 86,000 active;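 active = viability at or below 30%; inactive = viability above 30%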
bCat KO growth – beta-catenin-lacking colon tumor cell growth suppression; HCT116 beta-catenin knockout viability, CellTiter-Glo, 60 h; stronger effect = lower value; 1.5% of 140,000 active; AID 818; viability, % at 10 µM;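 active = viability at or under a set limit, the compound median less 4 SD, cut at about 6% in these data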
Lung fibro prol – blocks proliferation of human lung fibroblasts | LL 47 human lung fibroblast viability, ATP luminescence; stronger effect = lower value | viability, % at 10 µM | 1.1% of 85,000 active | AID 719;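 active = viability at or below 50% in the single dose screen; inactive = viability above 50%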;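 also: compound exposure lasted 72 h before the ATP readout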
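test system = LL 47 human lung fibroblasts | amount = 1,150 fibroblasts seeded per well | medium = 15% FBS in IMEM | times = overnight cell rest, 72 h compound treatment at 37 °C | measured by = CellTiter-Glo luminescence measuring cellular ATP | read-out = viability percentage against median untreated-cell control | benchmarks = cell-only wells, no compound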
HCT116 PTEN-null – growth suppressors of cells with PTEN tumor suppressor deletion | HCT116 PTEN-null viability, CellTiter-Glo, 60 h; stronger effect = lower value | AID 827 | 1.2% of 140,000 active | viability, % at 10 µM;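 active = viability at or below a set limit, 4 SD under the median of all tested compounds, cut at about 3.7% in these data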;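 also: PTEN knockout HCT116 line with beta catenin targeted HCT116 as companion control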
Each line names hits and unclear results; the compound was inactive in the other large screens. The entries come from a sample that favours hits as a whole.

O=C1C(=O)N(O)C2CCCCC2N1O (configuration not stated)	none (no result: H69AR growth 86K, HUVEC prolif 384, Lung fibro prol)
CC1=C(C)CS(=O)N(c2ccc(S(N)(=O)=O)cc2)C1 (configuration not stated)	H69AR growth 86K 12
COc1ccc(C(=O)C(OC(=O)c2ccccc2)c2ccccc2)cc1 (configuration not stated)	none (no result: H69AR growth 86K, HUVEC prolif 384, Lung fibro prol)
CCCCN(CCCC)c1nc2ccccc2nc1NS(=O)(=O)c1ccc(NC(C)=O)cc1	H69AR growth 86K 12
COc1ccc(C(C(=O)NC2CCCC2)N(C(=O)c2snc(-c3ccc(F)cc3)c2N)c2ccc(OC)cc2)cc1 (configuration not stated)	none (no result: H69AR growth 86K, HUVEC prolif 384, Lung fibro prol)
